ChEMBL document CHEMBL2321692, “De novo fragment design: a medicinal chemistry approach to fragment-based lead generation” (J Med Chem, 2013)

Experiments:
[1] = Binding affinity to HCV NS5B570n-BK expressed in Escherichia coli by surface plasma resonance assay; assay type: cell-free, Hepatitis C virus (isolate BK)
In short: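 Kinetic dissociation constant (K_D) measured against genotype 1b NS5B polymerase, BK strain, by surface plasmon resonance.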

[2] = test system: Hepatitis C virus; assay: Inhibition of HCV NS5B570n-Con1 expressed in Escherichia coli assessed as radiolabeled nucleotide monophosphate incorporation into acid-insoluble RNA products after 2 hrs by scintillation counting analysis; parameters: species or system Hepacivirus hominis; conditions: Con1, 2 h
In short: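 IC₅₀ in the NS5B polymerase enzyme assay using genotype 1b NS5B, Con1 strain.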

[3] = Inhibition of HCV NS5B570n-BK expressed in Escherichia coli assessed as radiolabeled nucleotide monophosphate incorporation into acid-insoluble RNA products after 2 hrs by scintillation counting analysis; parameters: species or system Hepatitis C virus (isolate BK)

| IC50 [2] [µM] | IC50 [3] [µM] | Compound | Kd [1] [µM] |
| --- | --- | --- | --- |
| 364 | – | CC(C)(C)c1ccc(CN2C(=O)CNC2=O)cc1 | 400 |
| 220 | – | CC1NC(=O)N(Cc2ccc(C(C)(C)C)cc2)C1=O (configuration not stated) | 144 |
| – | – | COc1ccc(-c2ccc[nH]c2=O)cc1C(C)(C)C | 0.57 |
| 431 | – | CC(C)(C)c1ccc(Cc2ccc[nH]c2=O)cc1 | – |
| > 1000 | – | O=C1CNC(=O)N1Cc1ccc(Cl)c(Cl)c1 | – |
| > 1000 | – | O=C1CNC(=O)N1Cc1ccccc1 | – |
| 21 | – | CC(C)C1NC(=O)N(Cc2ccc(C(C)(C)C)cc2)C1=O (configuration not stated) | 18 |
| – | 130 | c1ccc(NNc2ncnc3[nH]ncc23)cc1 | 78 |
| 108 | – | CCC1NC(=O)N(Cc2ccc(C(C)(C)C)cc2)C1=O (configuration not stated) | 93 |
| 80 | – | Cc1ccccc1Oc1cccc(-c2ccc[nH]c2=O)c1 | – |
| 4 | – | CC(C)(C)c1cccc(-c2ccc[nH]c2=O)c1 | 5.8 |
